Data as given in ChEMBL document CHEMBL1773052, “3-Trifluoromethylquinoxaline N,N'-dioxides as anti-trypanosomatid agents. Identification of optimal anti-T. cruzi agents and mechanism of action studies” (J Med Chem, 2011).
pIC50: −log10 of the molar value.

What was measured:
Trypanosoma cruzi [1] = experiment: Antitrypanosomal activity against Trypanosoma cruzi Tulahuen 2 epimastigotes assessed as growth inhibition at 25 uM after 5 days relative to control; assay type: functional; details: Tulahuen 2, 120 h, read-out: GI
How it was run: (§1)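 Epimastigotes grown axenically at 28 °C in BHI-tryptose + 5% FBS; a 10-day stationary culture was inoculated to 1 × 10⁶ cells/mL. Drug added from DMSO stock, final DMSO ≤0.4%, vehicle control. A600 read daily. PGI on day 5 corrects for day-0 absorbance, relative to control. […] Three independent experiments.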

Trypanosoma cruzi [2] = experiment: Antitrypanosomal activity against Trypanosoma cruzi Tulahuen 2 epimastigotes assessed as growth inhibition after 5 days; assay type: functional; details: Tulahuen 2, 120 h, read-out: ID50; how it was run: as §1
[3] = Selectivity index, ratio of ID50 for mouse J774 cells to ID50 for Trypanosoma cruzi Tulahuen 2 epimastigotes; assay type: toxicity, cell-based; details: J774 cells versus Trypanosoma cruzi Tulahuen 2 epimastigotes, read-out: Selectivity Index
[4] = Cytotoxicity against mouse J774 cells; assay type: cell-based; details: read-out: ID50 (the source's name)

SMILES | inhibition of growth at 25 µM (Trypanosoma cruzi [1]) [%] | pIC50 (Trypanosoma cruzi [2]) | selectivity ratio [3] | CC50 [4] [µM]
O=C(c1ccccc1)c1c(C(F)F)[n+]([O-])c2ccccc2[n+]1[O-] | 35.8 |  |  | 
Cc1ccc2c(c1)[n+]([O-])c(C)c(C(=O)c1ccccc1)[n+]2[O-] | 8 |  |  | 
Cc1cc2c(cc1C)[n+]([O-])c(Cc1ccccc1)c(C)[n+]2[O-] | 0 |  |  | 
O=C(c1ccco1)c1c(C(F)(F)F)[n+]([O-])c2cc(C(F)(F)F)ccc2[n+]1[O-] | 100 | 5.30 |  | 
O=C(c1ccccc1)c1nc2ccccc2nc1C(F)(F)F | 49 |  |  | 
Cc1cc2c(cc1C)[n+]([O-])c(C(F)(F)F)c(C(=O)c1ccccc1)[n+]2[O-] | 72 | 5.85 |  | 
Cc1c(Cc2ccccc2)[n+]([O-])c2ccc(Cl)cc2[n+]1[O-] | 0 |  |  | 
O=C(c1cccs1)c1c(C(F)(F)F)[n+]([O-])c2ccccc2[n+]1[O-] | 100 | 5.96 | 4.3 | 4.69
CC(C)C(=O)c1c(C(F)(F)F)[n+]([O-])c2ccccc2[n+]1[O-] | 100 | < 5.60 |  | 
CCOC(=O)c1c(-c2ccccc2)[n+]([O-])c2cc(Cl)ccc2[n+]1[O-] | 88 | 4.90 |  | 
Cc1c(Cc2ccccc2)[n+]([O-])c2cc(Cl)c(Cl)cc2[n+]1[O-] | 24 |  |  | 
Cc1c(Cc2ccccc2)[n+]([O-])c2ccccc2[n+]1[O-] | 0 |  |  | 
COC(=O)c1c(C)[n+]([O-])c2cc(Cl)c(Cl)cc2[n+]1[O-] | 66 |  |  | 
O=C(c1ccco1)c1c(C(F)(F)F)[n+]([O-])c2ccc(C(F)(F)F)cc2[n+]1[O-] | 100 | 5.32 |  | 
CCOC(=O)c1c(-c2ccccc2)[n+]([O-])c2cc(OC)ccc2[n+]1[O-] | 0 |  |  | 
Cc1c(C(=O)NC(C)(C)C)[n+]([O-])c2cc(Cl)c(Cl)cc2[n+]1[O-] | 28 |  |  | 
O=C(c1cccc2ccccc12)c1c(C(F)(F)F)[n+]([O-])c2cc(F)c(F)cc2[n+]1[O-] | 100 | 5.41 |  | 
Cc1c(C(=O)c2ccccc2)[n+]([O-])c2ccccc2[n+]1[O-] | 19 |  |  | 
Cc1ccc2c(c1)[n+]([O-])c(C(F)(F)F)c(C(=O)c1ccccc1)[n+]2[O-] | 99 | 5.89 |  | 

SMILES | inhibition of growth at 25 µM (Trypanosoma cruzi [1]) [%] | pIC50 (Trypanosoma cruzi [2]) | selectivity ratio [3] | CC50 [4] [µM]
O=C(c1ccccc1)c1c(C(F)F)[n+]([O-])c2cc(F)ccc2[n+]1[O-] | 100 | 5.20 |  | 
O=C(c1c(C(F)(F)F)[n+]([O-])c2ccccc2[n+]1[O-])N1CCN(c2ccc(Cl)cc2)CC1 | 100 | 6.10 | 10.4 | 8.25
Cc1cc2c(cc1C)[n+]([O-])c(C(=O)Nc1ccccc1)c(C)[n+]2[O-] | 16 |  |  | 
Cc1c(C(=O)Nc2ccccc2)[n+]([O-])c2cc(Cl)c(Cl)cc2[n+]1[O-] | 61 |  |  | 
CC(=O)c1c(C)[n+]([O-])c2cc(C)c(C)cc2[n+]1[O-] | 2 |  |  | 
CCC(=O)c1c(C(F)(F)F)[n+]([O-])c2cc(Cl)c(Cl)cc2[n+]1[O-] | 100 | 6.11 |  | 
O=C(c1ccccc1)c1c(C(F)F)[n+]([O-])c2cc(Cl)ccc2[n+]1[O-] | 100 | 5.19 |  | 
CCOC(=O)c1c(-c2ccccc2)[n+]([O-])c2ccccc2[n+]1[O-] | 29 |  |  | 
Cc1cc2c(cc1C)[n+]([O-])c(C(=O)NC(C)(C)C)c(C)[n+]2[O-] | 0 |  |  | 
O=C(c1ccccc1)c1c(C(F)(F)F)[n+]([O-])c2cc(Cl)c(Cl)cc2[n+]1[O-] | 100 | 5.62 |  | 
CCOC(=O)c1c(C)[n+]([O-])c2cc(Cl)c(Cl)cc2[n+]1[O-] | 32 |  |  | 
O=C(c1cccs1)c1c(C(F)(F)F)[n+]([O-])c2cc(F)c(F)cc2[n+]1[O-] | 100 | 5.55 |  | 
CC(C)(C)C(=O)c1nc2ccccc2nc1C(F)(F)F | 43 |  |  | 
O=C(c1ccccc1)c1c(C(F)(F)F)[n+]([O-])c2cc(Cl)ccc2[n+]1[O-] | 90 | 5.52 |  | 
CCOC(=O)c1c(C)[n+]([O-])c2cc(C)c(C)cc2[n+]1[O-] | 1 |  |  | 
O=C(c1ccc(Cl)cc1)c1c(C(F)(F)F)[n+]([O-])c2cc(F)c(F)cc2[n+]1[O-] | 100 | 5.60 |  | 
CC(C)C(=O)c1c(C(F)(F)F)[n+]([O-])c2cc(F)c(F)cc2[n+]1[O-] | 23.6 |  | < 0.5 | 11.5
Cc1c(C(=O)c2ccccc2)[n+]([O-])c2cc(Cl)c(Cl)cc2[n+]1[O-] | 91 | 4.93 |  | 
Cc1ccccc1NC(=O)c1c(C)[n+]([O-])c2ccccc2[n+]1[O-] | 21 |  |  | 

SMILES | inhibition of growth at 25 µM (Trypanosoma cruzi [1]) [%] | pIC50 (Trypanosoma cruzi [2]) | selectivity ratio [3] | CC50 [4] [µM]
CC(=O)c1c(C)[n+]([O-])c2ccccc2[n+]1[O-] [MEQUINDOX] | 29 |  |  | 
O=C(c1ccccc1)c1c(C(F)F)[n+]([O-])c2cc(Cl)c(Cl)cc2[n+]1[O-] | 100 | 5.33 |  | 
CCOC(=O)c1c(-c2ccccc2)[n+]([O-])c2cc(F)c(F)cc2[n+]1[O-] | 100 | 5.48 |  | 
COc1ccc2c(c1)[n+]([O-])c(C(F)F)c(C(=O)c1ccccc1)[n+]2[O-] | 100 | 5.00 |  | 
COc1ccc2c(c1)[n+]([O-])c(C(F)(F)F)c(C(=O)c1ccccc1)[n+]2[O-] | 98 | 5.46 |  | 
COc1ccc2c(c1)[n+]([O-])c(C)c(C(=O)c1ccccc1)[n+]2[O-] | 9 |  |  | 
CC(C)(C)C(=O)c1c(C(F)(F)F)[n+]([O-])c2ccccc2[n+]1[O-] | 26 |  | < 0.3 | 8.7
Cc1cc2c(cc1C)[n+]([O-])c(C(=O)Nc1ccccc1C)c(C)[n+]2[O-] | 12 |  |  | 
Cc1ccccc1NC(=O)c1c(C)[n+]([O-])c2cc(Cl)c(Cl)cc2[n+]1[O-] | 49 |  |  | 
CCC(=O)c1c(C(F)(F)F)[n+]([O-])c2cc(F)c(F)cc2[n+]1[O-] | 100 | 6.30 |  | 
CC(C)C(=O)c1c(C(F)(F)F)[n+]([O-])c2cc(Cl)c(Cl)cc2[n+]1[O-] | 100 | 5.85 |  | 
Cc1c(C(=O)c2ccccc2)[n+]([O-])c2ccc(Cl)cc2[n+]1[O-] | 33 |  |  | 
COC(=O)c1c(C)[n+]([O-])c2cc(C)c(C)cc2[n+]1[O-] | 10 |  |  | 
Cc1ccc2c(c1)[n+]([O-])c(C(F)F)c(C(=O)c1ccccc1)[n+]2[O-] | 50.8 | 4.60 |  | 
O=C(c1ccco1)c1c(C(F)(F)F)[n+]([O-])c2cc(F)c(F)cc2[n+]1[O-] | 100 | 5.60 |  | 
Cc1cc2c(cc1C)[n+]([O-])c(C(=O)c1ccccc1)c(C)[n+]2[O-] | 3 |  |  | 
CCOC(=O)c1c(-c2ccccc2)[n+]([O-])c2cc(C)c(C)cc2[n+]1[O-] | 0 |  |  | 
CC(=O)c1c(C)[n+]([O-])c2cc(Cl)c(Cl)cc2[n+]1[O-] | 60 | 4.74 |  | 
CCOC(=O)c1c(-c2ccccc2)[n+]([O-])c2cc(C)ccc2[n+]1[O-] | 13 |  |  | 
